This excerpt belongs to a sample that is enriched for hits.
GSH fluor: GSH bead compound fluorescence profile; 0.25% of 190,000 active; GSH beads flow cytometry, compound fluorescence 488/530 nm; active compounds read high; AID 1776; fluorescence (KMESF) at 10 µM; in the data active = fluorescence above about 89;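 note: glutathione beads carrying GST-tagged Bcl family fusion proteins plus one bare bead set; values are compound well signal with DMSO vehicle wells as background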
PKD1 kinase inh: inhibitors of human PKD1 kinase | PKD1 kinase fluorescence polarization assay | inhibition, % (test concentration not listed) | 0.056% of 200,000 active
ABCG2 inh: human ABCG2 inhibition, ABCB1 as counter-screen. AID 1325. Q9UNQ0. IgMXP3 cells, JC-1 efflux, flow cytometry. inhibition, % at 6.6 µM. 0.1% of 190,000 active;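 active = inhibition above 80%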;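 note: 0% = DMSO and 100% = nicardipine control wells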
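test system = two drug-resistant human cell lines, ABCG2 and ABCB1 | amount = 3 million cells/mL final, two lines in 1:1 ratio | reagent = JC-1 transporter substrate | doses = one concentration, 6.6 µM final | incubation = 10 min at 25 °C | signal = flow cytometric JC-1 green MFI at 530 nm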
L major viab: reduces viability of Leishmania major promastigotes; resazurin fluorescence viability; inhibition, % at 10 µM; 9% of 200,000 active; AID 1063;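 note: promastigotes grown with compound for 44 hours at 28 °C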
ABCB1 block: human ABCB1 inhibition, ABCG2 as counter-screen; P08183; CCRF-Adr cells, JC-1 efflux, flow cytometry; inhibition, % at 6.6 µM; 0.067% of 190,000 active; in the data active = inhibition above about 40%;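 note: 0% = vehicle and 100% = reference inhibitor; higher value means more JC-1 retained so stronger ABCB1 efflux block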
Avidin bead fluor: avidin bead compound fluorescence profile; 0.38% of 220,000 active; Avidin beads, compound fluorescence 488/530 nm, flow cytometry; active compounds read high; AID 1775; fluorescence (KMESF) at 10 µM; in the data active = fluorescence above about 47
Active calls of the source: *; / = no result given. Cut-off read from the data, not from the text of the source, unless noted: active = inhibition above about 50%; inactive = the rest.

SMILES	GSH fluor	PKD1 kinase inh	ABCG2 inh	L major viab	ABCB1 block	Avidin bead fluor
CN1CC(c2ccccc2Cl)C2(COc3ccccc3C2=O)C12C(=O)Nc1ccccc12 (stereo not given)	20	-7	2	31	1	34
COc1ccccc1NC(=S)N(Cc1ccc(C)cc1)Cc1cccnc1	21	2	16	6	1	9
Cc1cc(Nc2c(C)n(C)n(-c3ccccc3)c2=O)c2ccccc2n1	6	-7	1	-3	0	3
CC1CCCCC1NS(=O)(=O)c1ccc(S(=O)(=O)NCc2ccncc2)cc1 (stereo not given)	9	-7	-2	-1	0	8
CC1=C(C(=O)Nc2ccccc2)C(c2ccc(C)o2)N2C(=O)CSC2=N1 (stereo not given)	6	-4	-1	-8	0	14
CC1CCN(CCCNC(=O)c2ccc(CSCc3cccc(Cl)c3)o2)CC1	24	4	2	100*	2	15
Clc1ccc(-c2csc(N3CCSCC3)n2)cc1	6	3	54	40	2	14
Cc1cc(OCCN2CC(C)OC(C)C2)ccc1[N+](=O)[O-] (stereo not given)	21	15	7	76*	1	15
Cc1ccc(S(=O)(=O)c2nnn(-c3cccc(F)c3)c2N)cc1	11	-4	2	14	0	12
Cc1ccccc1Oc1ccccc1N	13	7	-2	-3	0	9
C/C(CC(=O)Nc1ccccc1F)=N\NC(=O)Cc1ccc(Cl)cc1	11	-4	-1	-2	0	8
O=C(O)Cc1csc(NC(=O)c2ccco2)n1	276*	-1	0	-4	0	7
Cc1cc(-c2n[nH]c(=S)n2/N=C/c2cccc([N+](=O)[O-])c2)n[nH]1	1	-2	-2	51*	0	15
O=C(c1cnn2c(C(F)(F)F)cc(-c3ccccc3)nc12)N1CCOCC1	9	-11	1	-5	0	12
Cc1cc(C)nc(N/N=C/c2cn[nH]c2-c2ccc(F)cc2)n1	/	/	/	/	/	8
CC1CN(CC(=O)Nc2cccc(C(=O)Nc3cccc(C(F)(F)F)c3)c2)CC(C)O1 (stereo not given)	17	2	1	13	0	38
O=C(CCc1ccccc1)Nc1cc(Cl)ccc1O	45	-1	3	78*	0	5
CCCn1nnc(NC(=S)NC(=O)c2cccs2)n1	10	-1	-3	-10	-1	4
CCCn1nnc(NC(=O)c2ccc(-c3cccc(Cl)c3)o2)n1	17	-5	0	77*	0	34
CC(CNCC1CCCO1)COc1cccc2ccccc12 (stereo not given)	30	-2	2	80*	0	3
Cn1nc(C(=O)NCCOc2ccccc2)c2ccccc2c1=O	11	2	8	-1	2	4
COc1ccc(Cn2c(/C=C/c3ccccc3)nc3ccccc32)cc1	24	4	9	37	1	30
O=C(CN1C(=O)NC2(CCCCCC2)C1=O)Nc1ccc2c(c1)CCC2	62	3	0	17	0	12
O=C(CN1CCOCCOCCOCCOCC1)Nc1ccccc1	17	-4	1	0	1	19
Cc1ccc(NC2=C/C(=N/S(=O)(=O)c3cccs3)c3ccccc3C2=O)cc1C	14	-1	4	82*	0	3
SMILES	GSH fluor	PKD1 kinase inh	ABCG2 inh	L major viab	ABCB1 block	Avidin bead fluor
OCC1(Cc2ccccc2)CCCN(C2CCCC2)C1 (stereo not given)	17	-4	0	61*	0	11
CC(=O)Nc1ccc(OCC(=O)N2CCC(Cc3ccccc3)CC2)cc1	19	-1	11	4	1	10
O=C(CCl)N(c1ccccc1)c1c[nH]c2ccccc12	12	-4	1	97*	0	38
O=[N+]([O-])c1ccc(Sc2nnnn2-c2ccccc2)c(Cl)c1	9	1	-3	90*	-1	17
CCSc1ccc2cc(OC)ccc2[n+]1CC	13	-6	-1	84*	-1	11
Cc1ccccc1Nc1nnc(SCC(=O)NC(=O)NCc2ccco2)s1	10	-9	7	-6	1	18
COc1ccc(/C=C/C(=O)NC(=S)NNC(=O)c2ccco2)cc1	31	1	0	99*	-1	4
O=c1ccc(NS(=O)(=O)c2ccccc2Cl)cn1Cc1ccc(Cl)c(Cl)c1	9	-2	5	-4	2	12
CCCCNC(=O)CSc1nc2ccccc2c(=O)n1C1CCCC1	66	-1	3	95*	0	15
CC(NC(=O)CSc1nnc(-c2cccc(S(=O)(=O)N3CCCCC3)c2)o1)C12CC3CC(CC(C3)C1)C2 (stereo not given)	52	2	3	96*	1	7
COc1ccc(C(=O)C[n+]2cc(-c3ccc(OC)cc3)n3c2CCCC3)cc1	10	-5	2	99*	1	21
CN1CCN(CC(=O)N2N=C(c3cccs3)CC2c2ccco2)CC1 (stereo not given)	7	-8	3	-6	1	4
O=C(/C=C/c1ccc(Cl)cc1)NC1CC2CCC1C2 (stereo not given)	10	-1	27	3	0	9
O=C(NCCCN1CCCC1=O)c1cc2c(s1)CCCCC2	/	/	/	/	/	7
O=C(c1ccc(-c2ccccc2)cc1)C1CCCN(Cc2ccncc2)C1 (stereo not given)	11	2	14	93*	2	10
CCOC(=O)c1sc(=NC(=O)CCS(=O)(=O)c2ccccc2)n(C)c1C	11	91*	2	-2	1	6
CC(Nc1ccc(Br)cn1)c1cc(Cl)ccc1O (stereo not given)	25	-1	14	92*	1	12
CCn1c(SCC(=O)NC2CCCc3ccccc32)nnc1-c1cccs1 (stereo not given)	13	-6	1	56*	1	38
COc1cccc(-c2nn(-c3ccccc3)cc2/C=C\C(=O)c2cccs2)c1	12	-24	0	65*	0	37
COc1ccccc1CNC(=O)C(Cc1c[nH]c2ccccc12)NC(=O)OCc1ccccc1 (stereo not given)	6	-6	-2	99*	0	1
O=C(c1ccc([N+](=O)[O-])cc1)N1CCN(c2cccc3[nH]ccc23)CC1	/	/	/	/	/	6
COc1ccc(C(c2nnnn2C2CCCCC2)N2CCN(C)CC2)c(OC)c1 (stereo not given)	15	-9	1	5	-1	9
C/C(CC(=O)Nc1ccc(N(C)C)cc1)=N\NC(=O)Cc1csc(N)n1	6	3	2	75*	0	11
C=CCOc1c(Br)cc(/C=N/n2c(CC)n[nH]c2=S)cc1Br	6	-1	-3	-5	-1	1
CCC(=O)Nc1c(C)nn(-c2ccc(C)c(C)c2)c1C	14	-3	-3	-5	-1	3

Screening results (PubChem BioAssay)
